From ChEMBL document CHEMBL4706643 (J Med Chem, 2021)
“Also recorded” adds a separate entry of the source. Active and inactive are the calls of the source. The calls are words filed in the database; no cut-off is given here.

Key:
[1] = Intrinsic clearance in human liver microsomes at 1 uM preincubated for 5 mins followed by NADPH addition and measured upto 60 mins by LC-MS analysis; assay type: ADME, Microsome; conditions: read-out: CLH
Outline: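 Human or mouse liver microsomes, final 1 mg/mL in 0.05 M phosphate buffer pH 7.4; compound final 1 μM, preincubated 37 °C 5 min, started with 1 mM NADPH; sampled at 0, 5, 15, 30, 60 min, methanol quench, −20 °C 1 h, centrifuged, supernatant by LC–MS.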

[2] = Clearance in C57BL/6 mouse at 5 mg/kg, iv; assay type: ADME, organism-based; conditions: in vivo
Outline: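 Male C57BL/6 mice (n = 3), single dose IV 5 mg/kg, IP 10 mg/kg or PO 10 mg/kg in DMSO:cremophor:0.9% NaCl 5:5:90; plasma parameters reported as means.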

[3] = target: T1, Hepatic sodium/bile acid cotransporter (Homo sapiens, UniProt Q14973); assay: Inhibition of human NTCP expressed in human HepG2 cells assessed as decrease in NTCP surface expression at 2 uM incubated for 2 hrs by DAPI staining based analysis; assay type: cell-based; conditions: hepg2, 2 h, 2 h
T1 sequence (Q14973 whole entry): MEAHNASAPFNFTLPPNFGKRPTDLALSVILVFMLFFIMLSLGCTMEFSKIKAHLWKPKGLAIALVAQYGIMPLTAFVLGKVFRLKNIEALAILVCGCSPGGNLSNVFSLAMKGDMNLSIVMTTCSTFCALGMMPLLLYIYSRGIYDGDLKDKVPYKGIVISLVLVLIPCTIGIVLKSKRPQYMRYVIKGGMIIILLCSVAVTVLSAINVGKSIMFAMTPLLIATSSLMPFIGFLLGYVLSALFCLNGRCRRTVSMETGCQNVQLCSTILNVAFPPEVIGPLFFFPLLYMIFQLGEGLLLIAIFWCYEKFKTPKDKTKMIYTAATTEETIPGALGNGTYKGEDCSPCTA
Outline: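 HepG2-NTCP cells treated 2 h with DMSO, compound or TLCA at 2 μM, then immunostained for NTCP to assess cell-surface distribution.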

[4] = system: HepG2; assay: Inhibition of monkey NTCP-mediated [3H]-TCA uptake expressed in human HepG2 cells at 2 uM incubated for 2 hrs followed by substrate addition and measured for 10 mins by microbeta liquid scintillation counter analysis; assay type: cell-based; conditions: Macaca mulatta
Outline: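 HepG2 cells expressing NTCP (human, mouse, monkey or tree shrew) seeded 4–6 h, PMM 20–24 h; compound 2 h, then Na+ Ringer's buffer with 2 μM 3H-TCA, 37 °C 10 min; PBS washes, lysis in 1% Triton X-100, scintillation counting. Single-concentration lines at 2 μM.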

CC[C@@H]1NC(=O)[C@H]([C@@H]2O[C@@H](Sc3cccc(OCc4ccccc4)c3)C[C@H]2C)N(C)C(=O)[C@H](C(C)C)N(C)C(=O)[C@H](CC(C)C)N(C)C(=O)[C@H](CC(C)C)N(C)C(=O)[C@@H](C)NC(=O)[C@H](C)NC(=O)[C@H](CC(C)C)N(C)C(=O)[C@H](C(C)C)NC(=O)[C@H](CC(C)C)N(C)C(=O)CN(C)C1=O
microsomal CLint at 1 µM [1]: 8 µL/min/mg | clearance [2]: 2.1 mL/min/kg | inhibition (INH) [3]: Active; also recorded: Not Active | inhibition [4]: Active
